Screening data: PubChem BioAssay, Sanford-Burnham Center for Chemical Genomics
Only some compounds are listed: those with a hit (about 1.4% of all), similar ones and a draw of the others.
A3A deaminase = APOBEC3A ssDNA deaminase inhibitors, primary screen, selectivity assay for APOBEC3G inhibitor project, biochemical, FAM/TAMRA oligo cleavage fluorescence; DNA dC->dU-editing enzyme APOBEC-3A (Homo sapiens), P31941; hit rate 0.41% among 330,000; inhibition, % at 20 µM; recombinant A3A, FAM/TAMRA ssDNA deamination fluorescence; AID 493011, 2011;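 active = at least 40% inhibition at 20 µM here, with at most 30% in a related deaminase screen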;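 note: plate controls were A3A with DMSO for no effect and wells lacking A3A enzyme for full effect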
CXCR6 block = CXCR6 receptor inhibitors, primary screen, cell-based, beta-arrestin, luminescence, CHO-K1 PathHunter, 1536-well; hit rate 0.36% among 360,000; inhibition, % at 20 µM; C-X-C chemokine receptor type 6 (Homo sapiens), O00574; in the data active = inhibition above about 34%, passing the limit was not always enough;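 note: antagonist mode with CXCL16 agonist at 10 nM final; 0% = 10 nM CXCL16 with DMSO and 100% = unstimulated wells without agonist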
CCR6 antag = CCR6 receptor antagonists, primary screen, cell-based, CHO-K1, luminescence, beta-arrestin, uHTS | C-C chemokine receptor type 6 (Homo sapiens), P51684 | hit rate 0.49% among 340,000 | CHO-K1 CCR6 PathHunter beta-arrestin, CCL20-stimulated | inhibition, % at 20 µM;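 active = compounds whose inhibition of the agonist-driven luminescence signal at 20 µM reaches about 50%, limit read from the data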;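 note: cells stimulated with CCL20 at 14 nM final; plate controls were DMSO with CCL20 for no effect and DMSO without agonist for full effect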
Target sequence (P51684 whole entry, looked up): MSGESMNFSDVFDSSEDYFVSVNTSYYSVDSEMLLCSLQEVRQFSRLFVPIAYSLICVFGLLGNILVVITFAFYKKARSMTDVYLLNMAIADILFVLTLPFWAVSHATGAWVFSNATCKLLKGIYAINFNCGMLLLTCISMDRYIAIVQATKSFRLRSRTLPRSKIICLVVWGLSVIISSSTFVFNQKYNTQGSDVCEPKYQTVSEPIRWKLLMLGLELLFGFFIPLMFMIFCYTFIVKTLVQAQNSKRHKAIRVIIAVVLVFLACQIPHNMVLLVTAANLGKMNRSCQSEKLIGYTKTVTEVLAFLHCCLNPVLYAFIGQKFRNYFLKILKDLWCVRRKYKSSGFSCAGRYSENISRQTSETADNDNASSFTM
APJ antag = antagonists of human apelin receptor APJ, primary screen, CHO-K1 cells, beta-arrestin complementation, luminescence; P35414; inhibition, % at 20 µM; hit rate 0.32% among 330,000; AID 2521, 2010;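 active = inhibition above about 40% at 20 µM, limit read from the data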;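 note: cells challenged with 10 nM apelin-13 agonist together with compound; plate controls were apelin-13 plus DMSO wells for no effect and DMSO wells lacking apelin-13 for full effect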
Target sequence (P35414 whole entry, looked up): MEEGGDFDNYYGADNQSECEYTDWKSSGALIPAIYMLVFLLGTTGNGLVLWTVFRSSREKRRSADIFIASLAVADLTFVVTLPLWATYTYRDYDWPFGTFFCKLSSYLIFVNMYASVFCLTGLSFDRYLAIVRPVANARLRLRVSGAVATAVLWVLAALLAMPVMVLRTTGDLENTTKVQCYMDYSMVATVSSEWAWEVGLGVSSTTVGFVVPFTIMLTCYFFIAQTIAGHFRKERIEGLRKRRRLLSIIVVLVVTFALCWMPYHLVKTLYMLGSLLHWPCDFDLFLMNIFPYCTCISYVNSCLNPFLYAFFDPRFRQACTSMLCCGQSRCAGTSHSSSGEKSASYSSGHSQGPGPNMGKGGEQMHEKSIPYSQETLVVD
APJ ag = agonists of human apelin receptor APJ, primary screen, CHO-K1 cells, PathHunter beta-arrestin, luminescence; AID 2520, 2010; P35414; activation, % at 20 µM; 0% DMSO wells, 100% apelin; hit rate 0.11% among 330,000;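 active = activation more than six SD over the plate average, tested at 20 µM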;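 note: 0% = DMSO alone and 100% = apelin-13 at 10 nM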
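Material: CHO-K1 APJ beta-arrestin complementation cell line; Input: cell density 1000 per well; Incubation: compound stimulation 90 min at 25 °C, detection 60 min; Signal: luminescence from split beta-galactosidase complementation, Galacton Star/Emerald II substrate; Controls: DMSO-only wells as negative, 10 nM Apelin-13 as positive control.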
A3G deaminase = APOBEC3G DNA deaminase inhibitors, primary screen, biochemical, fluorescence, single-stranded DNA substrate, uHTS; DNA dC->dU-editing enzyme APOBEC-3G (Homo sapiens), Q9HC16; recombinant A3G, ssDNA deamination FAM/TAMRA fluorescence; AID 493012, 2011; inhibition, % at 20 µM; hit rate 0.28% among 330,000;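 active = inhibition of at least 40% at 20 µM, with no more than 30% in the related APOBEC3A deaminase screen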;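 note: plate controls were DMSO wells with A3G for no effect and wells lacking A3G enzyme for full effect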
APJ antag confirm = APJ antagonists blocking beta-arrestin recruitment, confirmation, cell-based, luminescence, single concentration, uHTS hits. shares compounds with APJ antag. antagonist mode. inhibition, % at 20 µM. hit rate 66% among 950; in the data active = inhibition above about 50%
A3A conf = APOBEC3A deaminase inhibitors, retest, confirmation, selectivity assay for APOBEC3G inhibitor project, biochemical, single concentration, fluorescence readout. shares compounds with A3A deaminase. recombinant A3A, ssDNA deaminase UDG fluorescence assay. inhibition, % at 20 µM. hit rate 63% among 1,400. AID 493151, 2011;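 active = inhibition reaching a set limit, 80% of the first screen's cutoff, at 20 µM in any replicate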;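 note: plate controls were DMSO wells with A3A for no effect and wells lacking A3A enzyme for full effect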
UDG ctr A3A = E. coli UDG inhibitors, confirmation, counter-screen for APOBEC3A inhibitor project, biochemical, single concentration, fluorescence, FAM/TAMRA oligo; shares compounds with A3A deaminase; UDG counterscreen, FAM/TAMRA uracil oligo fluorescence; inhibition, % at 20 µM; 1,000 tested, under 10 active; AID 504714, 2011; call rule not given here
CXCR6 confirm = CXCR6 receptor antagonists, confirmation, cell-based, single concentration, beta-arrestin, luminescence. inhibition, % at 20 µM. shares compounds with CXCR6 block. CHO-K1 CXCR6 PathHunter beta-arrestin. hit rate 65% among 700;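 active = mean inhibition over four retests above 40%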;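 note: receptor stimulated with 10 nM CXCL16 agonist; beta-galactosidase fragment complementation upon beta-arrestin recruitment to receptor; plate controls were CXCL16 plus DMSO for no effect and DMSO without CXCL16 for full effect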
Starred values were filed as active, the others as inactive; · = no result shown.

SMILES	A3A deaminase	CXCR6 block	CCR6 antag	APJ antag	APJ ag	A3G deaminase	A3A conf	others
CCOC(=O)C1=C(c2ccccc2)N=c2s/c(=C\c3ccc(O)cc3)c(=O)n2C1c1cccs1 (stereo unspecified)	-14.3	17.6	53.1*	42.4*	-8.0	-22.0	·	APJ antag confirm=101.5*
CCCCCOC(=O)c1c(N)n(CCOC)c2nc3ccccc3nc12	-0.1	7.8	9.3	43.5*	-11.1	0.8	·	APJ antag confirm=-3.1
Cc1[nH]n(-c2cccc(Cl)c2)c(=O)c1C=NCc1ccco1	44.2*	-2.7	-3.3	-1.6	-1.7	5.6	3.2
O=C(CNC(=O)c1ccc2c(c1)S(=O)(=O)N=C1CCCCCN12)Nc1ccc(F)c(F)c1	0.9	2.6	4.7	0.6	-1.9	2.5	·
Cc1csc(NC(=O)Cn2nc(C)c([N+](=O)[O-])c2C)n1	0.4	3.7	0.8	18.7	-2.0	-6.4	·
CCCCC(=O)Nc1nc2c(OC)ccc(OC)c2s1	2.5	-1.8	9.0	6.7	-8.2	6.2	·
Oc1ccccc1/C=N/[n+]1ccccc1	69.4*	5.3	4.8	11.2	-2.9	14.8	65.9*	UDG ctr A3A=-0.7
COc1ccc2sc(NC(=O)c3ccco3)nc2c1	61.0*	-3.5	2.5	6.9	-5.8	29.4	47.9*	UDG ctr A3A=-1.6
CCc1cc2c(=O)[nH]c(-c3ccccn3)nc2s1	-4.4	48.9*	86.8*	78.2*	-6.3	-10.6	·	APJ antag confirm=70.4*;CXCR6 confirm=69.3*
Cc1cccc2c(Cl)cc(=O)[nH]c12	-1.0	·	·	-21.0	-0.6	-4.4	·
CC(=O)c1ccccc1NS(=O)(=O)c1cccc2nsnc12	41.2*	-0.5	13.4	-2.7	-0.8	7.7	29.0*	UDG ctr A3A=2.4
CCOc1ccc(-c2nnc(NC(=O)C3CCCC3)o2)cc1	-3.1	4.6	-0.5	19.1	0.8	-6.5	·
OCc1ccccc1-c1ccc2nccn2c1	·	-1.6	·	·	·	·	·
CCN(CC(=O)Nc1ccccc1OC)C(=O)c1cccc(-n2cccc2)c1	-3.0	-12.7	8.8	-8.7	9.0	-1.2	·
O=S(=O)(Nc1ccon1)c1ccc(Br)s1	76.0*	0.6	-2.0	7.4	-0.7	-4.8	-2.0	UDG ctr A3A=-2.6
COc1cc(C(CC(=O)Nc2cc(C)ccn2)N2Cc3ccccc3C2=O)cc(OC)c1OC (stereo unspecified)	-4.2	-11.6	11.3	16.2	0.2	-7.5	·
Cc1ccc2sc(=O)[nH]c2c1	-1.2	-7.4	-1.3	-6.9	1.8	-5.1	·
CCCOc1cccc(-c2cc(C(=O)N/N=C/c3ccccn3)c3ccccc3n2)c1	-0.4	57.1*	70.4*	47.6*	-11.8	-1.6	·	APJ antag confirm=54.2*;CXCR6 confirm=45.5*
COc1ccc(N(CC(=O)N2CCCCCC2)S(=O)(=O)c2ccccc2[N+](=O)[O-])c(OC)c1	49.9*	2.1	12.6	-16.8	-0.4	17.2	61.6*	UDG ctr A3A=-2.0
C[C@H](CO)N1C[C@H](C)[C@@H](CN(C)CC2CC2)OCc2cnnn2CCCC1=O	·	6.7	·	·	·	·	·
Cc1cccnc1NC(=O)CN1C(=O)COc2ccc(Cl)cc21	68.7*	-4.0	12.9	-2.1	2.6	16.7	58.6*	UDG ctr A3A=-1.3
CN(C(=O)COC(=O)Cc1ccc(Br)cc1)c1c(N)n(Cc2ccccc2)c(=O)[nH]c1=O	·	3.7	·	·	·	·	·
Cc1ccc(/C=N/NC(=S)N2CCOCC2)cc1	-2.1	49.6*	76.2*	51.1*	-6.3	-3.9	·	APJ antag confirm=64.7*;CXCR6 confirm=73.9*
O=C(CSc1ncnc2c1cnn2-c1ccccc1)Nc1ccccc1	-2.3	0.1	11.0	53.7*	1.5	-8.3	·	APJ antag confirm=26.7
CCOC(=O)C1CCN(C(=O)CSc2nnc(-c3ccco3)n2-c2ccccc2)CC1	-0.4	5.2	-5.0	-18.7	-5.8	-4.7	·
SMILES	A3A deaminase	CXCR6 block	CCR6 antag	APJ antag	APJ ag	A3G deaminase	A3A conf	others
CCN1CCN(c2ccc(S(=O)(=O)N3CCCCC3)cc2NC(=O)COc2ccc(Cl)cc2)CC1	36.7	9.4	16.3	15.8	-2.2	4.3	·
CCOC(=O)Cn1c(=NC(=O)C2COc3ccccc3O2)sc2cc(S(N)(=O)=O)ccc21 (stereo unspecified)	-7.1	9.5	7.8	5.1	0.8	-8.3	·
Nc1nc2nccc(-c3cccnc3)n2n1	1.8	-1.4	5.3	-7.6	-2.0	2.9	·
CC1(C)CC(N2CCCCC2)=CC(=[N+]2CCCCC2)C1	59.7*	-7.1	2.5	-1.9	-0.2	24.7	69.1*	UDG ctr A3A=-1.7
Oc1ccc(N=Nc2ccc3c(c2)OCCO3)c2ncccc12	5.2	34.8	54.0*	52.8*	-5.1	-0.6	·	APJ antag confirm=89.4*
CCOc1ccc2[nH]c(=O)c(CN(Cc3ccco3)Cc3nnnn3Cc3ccccc3)cc2c1	1.4	0.6	20.1	18.8	-3.5	-0.2	·
O=C(NCCS(=O)(=O)N1CCN(c2ccccc2)CC1)c1ccc(Br)o1	-0.7	-6.2	2.6	7.6	-4.4	3.3	·
Cc1ccc(CS(=O)(=O)c2ncc(Cl)c(C(=O)Nc3ccc(OC(F)F)cc3)n2)cc1	-1.3	75.7*	71.1*	42.1*	-4.8	-5.2	·	APJ antag confirm=51.8*;CXCR6 confirm=67.3*
O=C1c2cccc3c([N+](=O)[O-])ccc(c23)C(=O)N1c1ccc(Cl)cn1	0.7	53.6*	76.2*	48.8*	-5.2	-5.1	·	APJ antag confirm=82.9*;CXCR6 confirm=41.7*
O=P(NC1CCCCC1)(c1ccccc1)c1ccccc1	·	-1.1	6.2	·	·	·	·
